Active and inactive are the calls of the source. The calls are words filed in the database; no cut-off is given here.
Assays:
[1] = Antiproliferative activity against human PLC/PRF/5 after 72 hrs by CellTiter Glo assay; format: functional; details: PLC-PRF-5, 72 h
Summary of the method: (§1)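 Cell viability assay in hepatocellular carcinoma cell lines; IC50 values derived from concentration–response data and reported in nM.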

SNU-398 [2] = assay: Antiproliferative activity against human SNU398 cells; format: functional, cell-based; summary of the method: as §1
[3] = Cell cycle arrest in human PLC/PRF/5 cells assessed as accumulation at sub-G1 phase after 24 hrs by FACS analysis (reference value: 1.4%); format: functional, cell-based
SNU-398 [4] = assay: Antiproliferative activity against human SNU398 after 72 hrs by CellTiter Glo assay; format: functional, cell-based; details: SNU-398, 72 h; summary of the method: as §1
[5] = Antiproliferative activity against human PLC/PRF/5 cells; format: functional, cell-based; summary of the method: as §1
HepG2 = assay: Antiproliferative activity against human HepG2 after 72 hrs by CellTiter Glo assay; format: functional, cell-based; details: HepG2, 72 h; summary of the method: as §1
SNU-475 = assay: Antiproliferative activity against human SNU475 after 72 hrs by CellTiter Glo assay; format: functional, cell-based; details: SNU-475, 72 h; summary of the method: as §1
SNU-398 [6] = assay: Cell cycle arrest in human SNU398 cells assessed as accumulation at G2 phase after 24 hrs by FACS analysis (reference value: 38.2%); format: functional
SNU-449 = assay: Antiproliferative activity against human SNU449 after 72 hrs by CellTiter Glo assay; format: functional, cell-based; details: SNU-449, 72 h; summary of the method: as §1
[7] = Cell cycle arrest in human PLC/PRF/5 cells assessed as accumulation at G2 phase after 24 hrs by FACS analysis (reference value: 26.1%); format: functional, cell-based
SNU-398 [8] = assay: Cell cycle arrest in human SNU398 cells assessed as accumulation at G1 phase after 24 hrs by FACS analysis (reference value: 55.8%); format: functional
[9] = Antiproliferative activity against human Hep3B after 72 hrs by CellTiter Glo assay; format: functional, Hep 3B2; summary of the method: as §1
[10] = Cell cycle arrest in human PLC/PRF/5 cells assessed as accumulation at G1 phase after 24 hrs by FACS analysis (reference value: 66.8%); format: functional, cell-based
[11] = Antiproliferative activity against human JHH4 after 72 hrs by CellTiter Glo assay; format: functional; summary of the method: as §1
Bel-7402 = assay: Antiproliferative activity against human Bel7402 after 72 hrs by CellTiter Glo assay; format: functional, cell-based; details: Bel-7402, 72 h; summary of the method: as §1
SNU-398 [12] = assay: Cell cycle arrest in human SNU398 cells assessed as accumulation at sub-G1 phase after 24 hrs by FACS analysis (reference value: 1.2%); format: functional
SNU-423 = assay: Antiproliferative activity against human SNU423 after 72 hrs by CellTiter Glo assay; format: functional, cell-based; details: SNU-423, 72 h; summary of the method: as §1
[13] = Antiproliferative activity against human MHCC97H after 72 hrs by CellTiter Glo assay; format: functional; summary of the method: as §1
[14] = Antiproliferative activity against human SNU182 after 72 hrs by CellTiter Glo assay; format: functional, cell-based; details: SNU-182, 72 h; summary of the method: as §1
[15] = Antiproliferative activity against human JHH2 after 72 hrs by CellTiter Glo assay; format: functional; summary of the method: as §1
SNU-387 = assay: Antiproliferative activity against human SNU387 after 72 hrs by CellTiter Glo assay; format: functional, cell-based; details: SNU-387, 72 h; summary of the method: as §1
Huh-7 = assay: Antiproliferative activity against human HuH7 after 72 hrs by CellTiter Glo assay; format: functional, cell-based; details: Huh-7, 72 h; summary of the method: as §1
SMMC-7721 = assay: Antiproliferative activity against human SMMC7721 after 72 hrs by CellTiter Glo assay; format: functional, cell-based; details: SMMC-7721, 72 h; summary of the method: as §1
[16] = Metabolic stability in microsomes assessed as compound remaining; format: ADME, Microsome
SNU-398 [17] = assay: Cell cycle arrest in human SNU398 cells assessed as accumulation at G2 phase at 2 uM after 24 hrs by FACS analysis (reference value: 38.2%); format: functional
Bos taurus [18] = species: Bos taurus; assay: Inhibition of calf brain tubulin assembly at 10 uM by fluorometry in presence of isohomohalichondrin
Bos taurus [19] = species: Bos taurus; assay: Binding affinity to calf brain tubulin assessed as increase in fluorescence at 10 uM by fluorometry relative to control
Summary of the method: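 Fluorescence emission spectra of 10 μM ligand with and without 10 μM tubulin in 10 mM sodium phosphate, 0.1 mM GTP, pH 7.0, 25 °C. Emission intensity (425 nm maximum) and anisotropy were compared between bound and unbound ligand.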

Bos taurus [20] = species: Bos taurus; assay: Inhibition of calf brain tubulin assembly at 10 uM by fluorometry in presence of vinblastine
[21] = Antiproliferative activity against human JHH7 after 72 hrs by CellTiter Glo assay; format: functional; summary of the method: as §1
Bos taurus [22] = species: Bos taurus; assay: Inhibition of calf brain tubulin assembly at 10 uM by fluorometry in presence of pironetin
Bos taurus [23] = species: Bos taurus; assay: Inhibition of calf brain tubulin assembly at 10 uM by fluorometry in presence of gossipol
Bos taurus [24] = species: Bos taurus; assay: Binding affinity to calf brain tubulin alpha/beta heterodimer by NOE method; format: tissue-based
Summary of the method: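 Transferred NOE (TR-NOESY) of ligand with tubulin α/β heterodimer at 500 MHz, 298 K. The sign of the NOE cross-peaks is compared between ligand with tubulin and free ligand. Bound conformation derived with molecular mechanics.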

SNU-398 [25] = assay: Cell cycle arrest in human SNU398 cells assessed as accumulation at sub-G1 phase at 2 uM after 24 hrs by FACS analysis (reference value: 1.2%); format: functional
[26] = Cell cycle arrest in human PLC/PRF/5 cells assessed as accumulation at G1 phase at 2 uM after 24 hrs by FACS analysis (reference value: 66.8%); format: functional, cell-based
Bos taurus [27] = species: Bos taurus; assay: Inhibition of calf brain tubulin assembly at 10 uM by fluorometry in presence of podophyllotoxin
[28] = Cell cycle arrest in human PLC/PRF/5 cells assessed as accumulation at sub-G1 phase at 2 uM after 24 hrs by FACS analysis (reference value: 1.4%); format: functional, cell-based
[29] = Metabolic stability in S9 fraction assessed as compound remaining; format: ADME, subcellular
Bos taurus [30] = species: Bos taurus; assay: Binding affinity to calf brain tubulin alpha/beta heterodimer assessed as increase in proton signal at […] by STD NMR analysis
Summary of the method: (§2)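 STD NMR with freshly prepared tubulin α/β heterodimer. Ligand:protein molar ratio 30:1 ([…], […]). Read-out: enhancement of ligand proton signals in STD spectra versus an off-resonance reference spectrum acquired without protein irradiation.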

SNU-398 [31] = assay: Cell cycle arrest in human SNU398 cells assessed as accumulation at G1 phase at 2 uM after 24 hrs by FACS analysis (reference value: 55.8%); format: functional
Bos taurus [32] = species: Bos taurus; assay: Binding affinity to calf brain tubulin assessed as binding constant by fluorometry; format: tissue-based
Summary of the method: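 Fluorescence titration in 10 mM sodium phosphate, 0.1 mM GTP, pH 7.0, 25 °C. Ligand at 5 μM was titrated with tubulin up to 100 μM. Bound and free ligand were quantified from the change in ligand fluorescence. Binding constant fitted assuming a single site, 1:1 stoichiometry and 0.87 sites per dimer. Average of five experiments.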

Bos taurus [33] = species: Bos taurus; assay: Binding affinity to calf brain tubulin assessed as increase in fluorescence at 10 uM by fluorometry in presence of Mg2+
Bos taurus [34] = species: Bos taurus; assay: Inhibition of calf brain tubulin assembly at 1 mM
Summary of the method: (§3)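 Read-out: amount of pelleted polymerized tubulin across a compound concentration range. EC50 taken at 50% reduction of the pellet. Average of three experiments.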

Bos taurus [35] = species: Bos taurus; assay: Inhibition of calf brain tubulin assembly at 10 uM by fluorometry in presence of noscapine
[36] = Cell cycle arrest in human PLC/PRF/5 cells assessed as accumulation at G2 phase at 2 uM after 24 hrs by FACS analysis (reference value: 26.1%); format: functional, cell-based
[37] = Inhibition of calf brain tubulin assembly; parameters: species or system Bos taurus; summary of the method: as §3
Bos taurus [38] = species: Bos taurus; assay: Inhibition of calf brain tubulin assembly at 10 uM by fluorometry in presence of nocodazole
Bos taurus [39] = species: Bos taurus; assay: Binding affinity to calf brain tubulin alpha/beta heterodimer assessed as increase in proton signal at […] by STD NMR analysis in the presence of noscapine; summary of the method: as §2

CC(=O)O[C@@]12CO[C@@H]1C[C@H](O)[C@@]1(C)C(=O)[C@H](O)C3=C(C)[C@@H](OC(=O)[C@H](O)[C@@H](NC(=O)OC(C)(C)C)c4ccccc4)C[C@@](O)([C@@H](OC(=O)c4ccccc4)[C@H]21)C3(C)C.O.O.O [DOCETAXEL]
IC50 [1]: 16.7 nM
IC50 (SNU-398 [2]): 16.6 nM
Activity [3]: 16.8%
IC50 (SNU-398 [4]): 17.6 nM
IC50 [5]: 12 nM
IC50 (HepG2): > 100 nM
IC50 (SNU-475): 20.5 nM
Activity (SNU-398 [6]): 72.2%
IC50 (SNU-449): > 100 nM
Activity [7]: 64.4%
Activity (SNU-398 [8]): 12.7%
IC50 [9]: 38.2 nM
Activity [10]: 11.2%
IC50 [11]: 14.1 nM
IC50 (Bel-7402): 1.9 nM
Activity (SNU-398 [12]): 9.3%
IC50 (SNU-423): 10.8 nM
IC50 [13]: 22.4 nM
IC50 [14]: 39.2 nM
IC50 [15]: > 100 nM
IC50 (SNU-387): 4.3 nM
IC50 (Huh-7): 12.1 nM
IC50 (SMMC-7721): 2 nM

COc1ccc2c(c1N)C(=O)O[C@@H]2[C@H]1c2c(cc3c(c2OC)OCO3)CCN1C
Stability [16]: < 5%
IC50 [1]: 278 nM
Activity (SNU-398 [17]): 59.8%
IC50 (SNU-398 [2]): 94.3 nM
inhibition (Bos taurus [18]): Active
fold change (FC) (Bos taurus [19]): 11
inhibition (Bos taurus [20]): Active
IC50 [21]: 318 nM
IC50 (SNU-398 [4]): 324 nM
inhibition (Bos taurus [22]): Active
inhibition (Bos taurus [23]): Active
IC50 [5]: 237 nM
Activity (Bos taurus [24]): Active
IC50 (HepG2): > 1000 nM
Activity (SNU-398 [25]): 13.8%
Activity [26]: 18%
IC50 (SNU-475): 584 nM
inhibition (Bos taurus [27]): Active
IC50 (SNU-449): 283 nM
IC50 [9]: > 1000 nM
Activity [28]: 8.4%
IC50 [11]: 107 nM
IC50 (Bel-7402): 78.4 nM
Stability [29]: < 5%
inhibition (Bos taurus [30]): Active
IC50 (SNU-423): 226 nM
IC50 [13]: 351 nM
IC50 [14]: 508 nM
Activity (SNU-398 [31]): 22.9%
IC50 [15]: > 1000 nM
Activity (Bos taurus [32]): 1.15 ×10⁵ /M
IC50 (SNU-387): 59.5 nM
Activity (Bos taurus [33]): Active
inhibition (Bos taurus [34]): 50%
inhibition (Bos taurus [35]): Active
Activity [36]: 67%
EC50 [37]: 1200 nM
inhibition (Bos taurus [38]): inactive
IC50 (Huh-7): 218 nM
IC50 (SMMC-7721): 109 nM
inhibition (Bos taurus [39]): Active

Source: ChEMBL document CHEMBL2029236, “Tubulin binding, protein-bound conformation in solution, and antimitotic cellular profiling of noscapine and its derivatives” (J Med Chem, 2012)
